How the values were obtained:
[1] = system: Trypanosoma cruzi; test: Antitrypanosomal activity against intracellular Trypanosoma cruzi amastigotes in rat L6 cells; assay type: functional, organism-based
Method in brief: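 L6 rat myoblasts were seeded at 2,000 cells/well in RPMI 1640 with 10% FBS and 2 mM L-glutamine. After 24 h, 5,000 Tulahuen C2C4 trypomastigotes expressing lacZ were added with twofold serial drug dilutions. Plates were incubated 4 days at 37°C in 5% CO2. CPRG/Nonidet was then added, and colour was read at 540 nm after 2–4 h. IC50 came from the sigmoidal inhibition curve.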

[2] = system: L6; test: Growth inhibition of rat L6 cells; assay type: cell-based
[3] = Selectivity index, ratio of IC50 for human recombinant squalene synthase over IC50 for Trypanosoma cruzi squalene synthase
Method in brief: (§1)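 T. cruzi enzyme was purified TcSQS24/36; human SQS was E. coli extract expressing pHSS16. Stopped with NaOH, squalene carrier added, TLC in toluene-ethyl acetate 9:1, squalene zone counted by scintillation. Index = human IC50 / T. cruzi IC50.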

[4] = Selectivity index, ratio of IC50 for rat L6 cells over IC50 for intracellular Trypanosoma cruzi amastigotes; assay type: functional
[5] = Inhibition of Trypanosoma cruzi recombinant squalene synthase
Method in brief: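 The enzyme was purified His-tagged T. cruzi SQS expressed in E. coli, truncated by 24 N-terminal and 36 C-terminal residues. Activity was measured as [3H]FPP-to-[3H]squalene conversion in pH 7.4 MOPS-NaOH with 20 mM MgCl2, 5 mM CHAPS, 1% Tween 80, 10 mM DTT, 0.25 mM NADPH and 0.5 μM FPP, 5 min at 37°C. Reactions were stopped with NaOH, squalene was separated by silica TLC and counted by scintillation, and IC50 was curve-fitted.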

[6] = biological target: T1, Squalene synthase (Homo sapiens, UniProt P37268); test: Inhibition of human recombinant squalene synthase
T1 sequence (P37268 whole entry): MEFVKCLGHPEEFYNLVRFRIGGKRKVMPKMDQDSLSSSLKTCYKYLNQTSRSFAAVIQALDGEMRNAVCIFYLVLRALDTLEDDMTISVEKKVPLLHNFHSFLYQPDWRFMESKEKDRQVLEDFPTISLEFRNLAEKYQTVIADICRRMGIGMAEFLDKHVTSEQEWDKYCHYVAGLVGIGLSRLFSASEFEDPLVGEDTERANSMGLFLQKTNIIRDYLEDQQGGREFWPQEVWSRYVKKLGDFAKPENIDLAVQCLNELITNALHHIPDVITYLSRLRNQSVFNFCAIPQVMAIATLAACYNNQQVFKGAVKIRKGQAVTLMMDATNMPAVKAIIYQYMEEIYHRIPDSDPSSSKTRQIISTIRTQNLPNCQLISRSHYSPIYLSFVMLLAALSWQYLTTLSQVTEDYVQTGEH
Method in brief: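 The enzyme source was extracts of E. coli expressing truncated human SQS. Activity was measured as [3H]FPP-to-squalene conversion at 0.5 μM FPP and 0.25 mM NADPH in pH 7.4 MOPS-NaOH with MgCl2, CHAPS, Tween 80 and DTT, for 5 min at 37°C. Reactions were stopped with NaOH, squalene was separated by silica TLC (toluene-ethyl acetate 9:1) and counted by scintillation, and IC50 was curve-fitted.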

[7] = system: Trypanosoma cruzi; test: Activity of Trypanosoma cruzi truncated squalene synthase 24/36
Method in brief: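 Purified N-His-tagged TcSQS24/36 (E. coli, IMAC then MonoQ) in 50 mM MOPS-NaOH pH 7.4, 20 mM MgCl2, 5 mM CHAPS, 1% Tween 80, 10 mM DTT, 0.025 mg/ml BSA. [3H]FPP to [3H]squalene, 5 min at 37°C. FPP Km: 1–20 μM FPP with 2 mM NADPH. NADPH Km: 5–400 μM NADPH with 20 μM FPP. Nonlinear hyperbolic fits.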

[8] = system: Saccharomyces cerevisiae; test: Activity of Saccharomyces cerevisiae C-terminal truncated squalene synthase
[9] = system: Trypanosoma cruzi; test: Activity of Trypanosoma cruzi microsomal or mitochondrial squalene synthase
[10] = system: Trypanosoma cruzi; test: Activity of Trypanosoma cruzi glycosomal squalene synthase
[11] = system: Leishmania mexicana; test: Activity of Leishmania mexicana microsomal or mitochondrial squalene synthase
[12] = system: Leishmania mexicana; test: Activity of Leishmania mexicana glycosomal squalene synthase
[13] = organism: Homo sapiens; test: Activity of human double-truncated squalene synthase; method in brief: as §1
[14] = substrate: CC(C)=CCC/C(C)=C/CC/C(C)=C/COP(=O)(O)OP(=O)(O)O; test: (§2) Activity of human full length squalene synthase expressed in baculovirus
[15] = substrate: NC(=O)c1ccc[n+]([C@@H]2O[C@H](COP(=O)([O-])OP(=O)(O)OC[C@H]3O[C@@H](n4cnc5c(N)ncnc54)[C@H](OP(=O)(O)O)[C@@H]3O)[C@@H](O)[C@H]2O)c1; test: as §2

## C(#Cc1ccc(OCc2ccccc2)cc1)C1=CN2CCC1CC2
[1]
  IC50: 3100 nM
[2]
  IC50: 47200 nM
[3]
  Ratio IC50: 0.3
[4]
  Ratio IC50: 15
[5]
  IC50: 830 nM
[6]
  IC50: 250 nM

## NC(=O)c1ccc[n+]([C@@H]2O[C@H](COP(=O)([O-])OP(=O)(O)OC[C@H]3O[C@@H](n4cnc5c(N)ncnc54)[C@H](OP(=O)(O)O)[C@@H]3O)[C@@H](O)[C@H]2O)c1
[7]
  Km: 23.3 µM
  Vmax: 1850 nmol/min/mg
[8]
  Km: 530 µM
[9]
  Km: 33 µM
  Vmax: 0.76 nmol/min/mg
[10]
  Km: 40 µM
  Vmax: 0.43 nmol/min/mg
[11]
  Km: 57 µM
  Vmax: 0.84 nmol/min/mg
[12]
  Km: 62 µM
  Vmax: 0.58 nmol/min/mg

## CO[C@H]1CN(c2ccc(C#C[C@@]3(O)CN4CCC3CC4)c(Cc3ccccc3)n2)C[C@H]1O
[1]
  IC50: 8 nM
[3]
  Ratio IC50: 1.8
[5]
  IC50: 0.84 nM
[6]
  IC50: 1.5 nM

## CCOC(=O)c1ccc(C2=CN3CCC2CC3)cc1
[3]
  Ratio IC50: 140
[4]
  Ratio IC50: 17
[5]
  IC50: 50 nM
[6]
  IC50: 7000 nM

## COCCCOc1ccc(C#C[C@@]2(O)CN3CCC2CC3)c(Cc2ccccc2)n1
[1]
  IC50: 11 nM
[3]
  Ratio IC50: 1.7
[5]
  IC50: 3.52 nM
[6]
  IC50: 6 nM

## C1=C(Cc2ccc(-c3ccccc3)cc2)C2CCN1CC2
[1]
  IC50: 4700 nM
[2]
  IC50: 20500 nM
[3]
  Ratio IC50: > 27
[4]
  Ratio IC50: 4.4
[5]
  IC50: 730 nM
[6]
  IC50: > 20000 nM

## CC(C)=CCC/C(C)=C/CC/C(C)=C/COP(=O)(O)OP(=O)(O)O
[7]
  Km: 5.25 µM
  Vmax: 1430 nmol/min/mg
[8]
  Km: 2.5 µM
[9]
  Km: 2.3 µM
  Vmax: 1.18 nmol/min/mg
[10]
  Km: 2.8 µM
  Vmax: 0.97 nmol/min/mg
[13]
  Km: 2.8 µM
[11]
  Km: 2.8 µM
  Vmax: 0.98 nmol/min/mg
[12]
  Km: 3.2 µM
  Vmax: 0.75 nmol/min/mg

## O[C@]1(C#Cc2cccc(OCc3ccccc3)c2)CN2CCC1CC2
[1]
  IC50: 9600 nM
[2]
  IC50: 45000 nM
[3]
  Ratio IC50: > 13
[4]
  Ratio IC50: 4.7
[5]
  IC50: 1500 nM
[6]
  IC50: > 20000 nM

B1: Squalene synthase (Homo sapiens), P37268 (protein)
chain: MEFVKCLGHPEEFYNLVRFRIGGKRKVMPKMDQDSLSSSLKTCYKYLNQTSRSFAAVIQALDGEMRNAVCIFYLVLRALDTLEDDMTISVEKKVPLLHNFHSFLYQPDWRFMESKEKDRQVLEDFPTISLEFRNLAEKYQTVIADICRRMGIGMAEFLDKHVTSEQEWDKYCHYVAGLVGIGLSRLFSASEFEDPLVGEDTERANSMGLFLQKTNIIRDYLEDQQGGREFWPQEVWSRYVKKLGDFAKPENIDLAVQCLNELITNALHHIPDVITYLSRLRNQSVFNFCAIPQVMAIATLAACYNNQQVFKGAVKIRKGQAVTLMMDATNMPAVKAIIYQYMEEIYHRIPDSDPSSSKTRQIISTIRTQNLPNCQLISRSHYSPIYLSFVMLLAALSWQYLTTLSQVTEDYVQTGEH
[14]
  Km: 2.3 µM
  Vmax: 4800 nmol/min/mg
[15]
  Km: 430 µM
  Vmax: 3800 nmol/min/mg
